Assay [1] relates to MV4-11. Description: Induction of apoptosis in human MV4-11 cells harboring FLT3-ITD mutant assessed as increase in early apoptotic cells after 48 hrs by AnnexinV-FITC/Propidium iodide staining based flow cytometric analysis. Format: functional, cell-based. The conditions noted are these: dose 0.03-0.15 µM. In general terms: Flow cytometry measures light scatter and fluorescence of single cells or particles in a stream.

Assay [2] is described as follows: Antiproliferative activity against relapsed human derived M3 Fab type Acute myeloid leukemic cells assessed as reduction in cell viability incubated for 48 hr by CellTiter-Glo assay. Format: functional, cell-based. The note with it: Leukemia cell. The gist of the method: (§1)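 Primary AML peripheral blood or bone marrow mononuclear cells thawed and expanded ex vivo; blasts counted between day 10 and 13, characterised by CD123 FACS and FLT3 genotyping. Blasts treated 48 h; proliferation IC50 read by CellTiter-Glo.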

Assay [3] can be described thus: Antiproliferative activity against human derived M5b Fab type Acute myeloid leukemic cells assessed as reduction in cell viability incubated for 48 hr by CellTiter-Glo assay. It is filed as functional, cell-based. The conditions noted are these: Leukemia cell. The gist of the method: as §1
In assay [4] the test system is MOLM-13. Description: Induction of cell cycle arrest in human MOLM-13 cells harboring FLT3-ITD mutant assessed increase in cell accumulation at G1 phase after 24 hrs by Propidium iodide staining based flow cytometric analysis. Format: functional. The gist of the method:
(§2)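 Cells then fixed in ice-cold 70% ethanol, stained with 20 ng/ml propidium iodide, and cell-cycle phases measured by flow cytometry.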

In a further assay the test system is Leukemia cell. Description: Induction of cell cycle arrest in human derived Acute myeloid leukemic cells assessed as increase in cell accumulation at G1 phase at 0.47 uM after 48 hrs by Propidium iodide staining based flow cytometric analysis.
Assay [5] has as its system MV4-11. Description: Induction of apoptosis in human MV4-11 cells harboring FLT3-ITD mutant assessed as increase in early apoptotic cells after 72 hrs by AnnexinV-FITC/Propidium iodide staining based flow cytometric analysis. It is filed as functional, cell-based. The note with it: dose 0.03-0.15 µM.
In assay [6] the test system is MV4-11. Description: Induction of apoptosis in human MV4-11 cells harboring FLT3-ITD mutant assessed early apoptotic cells at […] after 48 hrs by AnnexinV-FITC/Propidium iodide staining based flow cytometric analysis (reference value: 11.84 %). It is filed as functional. The note with it: dose 0.15 µM.
Assay [7] has as its system MOLM-13. Description: Antitumor activity against human MOLM-13 cells harboring FLT-3 ITD mutant xenografted in BALB/c nude mouse assessed as tumor growth inhibition at 50 mg/kg, po bid administered daily for 7 days relative to control. The conditions noted are these: MOLM-13, 168 h, time 7 day, read-out: TGI. It is filed as functional. In general terms: Xenograft models place foreign cells or tissue in a host animal.

The nature of assay [8]: Antiproliferative activity against relapsed human derived M5b Fab type Acute myeloid leukemic cells assessed as reduction in cell viability incubated for 48 hr by CellTiter-Glo assay. The note with it: Leukemia cell. Format: functional, cell-based. The method, boiled down: as §1
In general terms: In ATP-based viability assays light output follows the ATP content of the culture.

The test system of assay [9] is MOLM-13. Description: Antitumor activity against human MOLM-13 cells harboring FLT-3 ITD mutant xenografted in BALB/c nude mouse assessed as decrease in phosphorylated FLT3 at Y591 residue at 150 mg/kg, po measured after 3 hrs by Western blot analysis. It is filed as functional, organism-based. The method, boiled down: (§3)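 Mice bearing s.c. MOLM-13 xenografts given a single oral dose of 150 mg/kg. Tumours harvested at 3 h; lysates immunoblotted for phospho-FLT3, -STAT3, -STAT5, -Akt and total actin.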

The test system of assay [10] is MOLM-13. Description: Antitumor activity against human MOLM-13 cells harboring FLT-3 ITD mutant xenografted in BALB/c nude mouse assessed as tumor growth inhibition at 150 mg/kg, […] relative to control. It is filed as functional. The conditions noted are these: MOLM-13, 168 h, route po, read-out: TGI.
Assay [11] is described as follows: Antiproliferative activity against human derived M4 Fab type Acute myeloid leukemic cells assessed as reduction in cell viability incubated for 48 hr by CellTiter-Glo assay. Format: functional, cell-based. The note with it: Leukemia cell. The method, boiled down: as §1
Assay [12] relates to MV4-11. Description: Induction of apoptosis in human MV4-11 cells harboring FLT3-ITD mutant assessed necrotic cells at […] after 48 hrs by AnnexinV-FITC/Propidium iodide staining based flow cytometric analysis (reference value: 0.45 %). Format: functional. The note with it: dose 0.15 µM.
The test system of assay [13] is MV4-11. Description: Antitumor activity against human MV4-11 cells harboring FLT-3 ITD mutant xenografted in BALB/c nude mouse assessed as decrease in phosphorylated STAT5 at Y694 residue at 150 mg/kg, po measured after 2 to 4 hrs by Western blot analysis. It is filed as functional, organism-based. The conditions noted are these: time 2-4 hrs. The method, boiled down: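 Mice bearing s.c. MV4-11 xenografts given a single oral dose of 150 mg/kg in methylcellulose/Tween vehicle. Tumours harvested at 2 and 4 h; lysates immunoblotted for phospho-STAT5 with actin as loading control.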

Assay [14] deals with MV4-11. Description: Induction of apoptosis in human MV4-11 cells harboring FLT3-ITD mutant assessed late apoptotic cells at […] after 48 hrs by AnnexinV-FITC/Propidium iodide staining based flow cytometric analysis (reference value: 1.56 %). It is filed as functional. The note with it: dose 0.15 µM.
The test system of assay [15] is MV4-11. Description: Induction of apoptosis in human MV4-11 cells harboring FLT3-ITD mutant assessed early apoptotic cells at 0.03 uM after 48 hrs by AnnexinV-FITC/Propidium iodide staining based flow cytometric analysis (reference value: 11.84 %). Format: functional.
Another assay deals with RS4-11. Description: Induction of cell cycle arrest in human RS4-11 cells assessed increase in cell accumulation at G1 phase after 24 hrs by Propidium iodide staining based flow cytometric analysis. Format: functional. The method, boiled down:
as §2

Assay [16] deals with MOLM-13. Description: Antitumor activity against human MOLM-13 cells harboring FLT-3 ITD mutant xenografted in BALB/c nude mouse assessed as decrease in phosphorylated […] residue at 150 mg/kg, po measured after 3 hrs by Western blot analysis. Format: functional, organism-based. The gist of the method:
as §3

Assay [17] concerns MV4-11. Description: Induction of apoptosis in human MV4-11 cells harboring FLT3-ITD mutant assessed late apoptotic cells at 0.03 uM after 72 hrs by AnnexinV-FITC/Propidium iodide staining based flow cytometric analysis (reference value: 1.48 %). It is filed as functional.
The subject of assay [18] is MV4-11. Description: Induction of apoptosis in human MV4-11 cells harboring FLT3-ITD mutant assessed viable cells at […] after 48 hrs by AnnexinV-FITC/Propidium iodide staining based flow cytometric analysis (reference value: 86.15 %). Format: functional. The note with it: dose 0.15 µM.
Assay [19] concerns MV4-11. Description: Induction of apoptosis in human MV4-11 cells harboring FLT3-ITD mutant assessed viable cells at […] after 72 hrs by AnnexinV-FITC/Propidium iodide staining based flow cytometric analysis (reference value: 90.5 %). It is filed as functional. The conditions noted are these: dose 0.15 µM.

Our source for the Activity, IC50 and inhibition in vivo values is ChEMBL document CHEMBL5715947 (Blood Cancer J, 2011).

SMILES strings stand for the structures. pIC50: −log10 of the molar value. The source made the active and inactive calls. The calls are words filed in the database; no cut-off is given here.

Consider `C1=N/C2=N/c3ccc(OCCN4CCCC4)c(c3)COC/C=C/COCc3cccc(c3)C(=C1)N2` [PACRITINIB], for which the Activity entry was “Dose-Dependent Effect” in the assay on MV4-11 [1]; “Dose-Dependent Effect” with MOLM-13 [4]; “Dose-Dependent Effect” in the assay on MV4-11 [5]; 39.9% in the assay on MV4-11 [6]; 4.18% with MV4-11 [12]; 20.83% in the assay on MV4-11 [14]. The Activity in the assay with MV4-11 [15] is 24.5%; in the assay on RS4-11 it was “Dose-Dependent Effect”; in the assay with MV4-11 [17], 3.74%; in the assay on MV4-11 [18], 35.61%; in the assay with MV4-11 [19] it was 20.38%. Besides, the pIC50 (usually −log10 of the IC50, conventionally taken in molar units) is 6.68 in [2], 6.62 in assay [3], 6.34 in [8] and 6.08 in assay [11]. Further, the result with Leukemia cell, in the assay with MOLM-13 [9], in the assay with MV4-11 [13] and in the assay on MOLM-13 [16] was Active. In the assay on MOLM-13 [7], the inhibition in vivo at 50 mg/kg came out at 15%. The inhibition in vivo at 150 mg/kg in the assay with MOLM-13 [10] was determined as 83%.
